Results as given in ChEMBL document CHEMBL1828519, “Tricyclic thiazolopyrazole derivatives as metabotropic glutamate receptor 4 positive allosteric modulators” (J Med Chem, 2011).
≈ marks a conversion by molar mass, not a printed value.

Tests used:
[1] = target: T1, Metabotropic glutamate receptor 4 (Homo sapiens, UniProt Q14833); experiment: Positive allosteric modulation of human mGlu4 receptor expressed in BHK cells assessed as potentiation of glutamate-induced response after 1 hr by FLIPR assay relative to glutamate; assay type: cell-based
Method in brief: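 BHK cells stably co-expressing human mGlu4 and murine G-protein […], grown in DMEM at 37 °C, 5% CO₂. Cells seeded 24 h before assay, then loaded with Calcium 3 no-wash dye in HBSS/HEPES pH 7.4 with 0.1% BSA and 2.5 mM probenecid for 1 h at 37 °C. FLIPR calcium read after stimulation with EC₂₀ glutamate plus compound. Emax is percent of maximal glutamate response. Mean of ≥2 independent duplicate experiments.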

[2] = Apparent permeability of the compound by PAMPA assay; assay type: ADME
Method in brief: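 Passive permeability measured in a PAMPA assay.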

[3] = Kinetic solubility of the compound at pH 7.4 at room temperature; assay type: physicochemical; details: buffer, read-out: Kinetic_solubility
Method in brief: (§1)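 Kinetic solubility measured from DMSO stock solutions at room temperature. Assay run at the pH named in each line.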

[4] = target: T1, Metabotropic glutamate receptor 4; experiment: Positive allosteric modulation of human mGlu4 receptor expressed in BHK cells assessed as potentiation of glutamate-induced calcium mobilization after 1 hr by FLIPR assay; assay type: functional, cell-based
Method in brief: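 Stable BHK line co-expressing human mGlu4 and murine Gα15, plated on poly-D-lysine 24 h ahead. Cells loaded 1 h at 37 °C, 5% CO2 with Calcium 3 dye in HBSS/20 mM HEPES pH 7.4, 0.1% BSA, 2.5 mM probenecid. Test agent added with an EC20 glutamate challenge. Peak fluorescence change read by FLIPR and fitted to the Hill equation. At least two independent runs in duplicate, means reported.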

[5] = Plasma protein binding in rat; assay type: ADME, cell-free; details: read-out: PPB (converted)
[6] = target: T2, Metabotropic glutamate receptor 7 (Homo sapiens, UniProt Q14831); experiment: Negative allosteric modulation of mGlu7 receptor
[7] = target: T3, Metabotropic glutamate receptor 2 (Homo sapiens, UniProt Q14416); experiment: Positive allosteric modulation of mGlu2 receptor assessed as potentiation of glutamate-induced calcium mobilization; assay type: functional
[8] = tested on: P-gp (MDR1); experiment: Apparent permeability from apical to basolateral side of dog MDCK cells expressing human MDR1 by P-gp substrate assay; assay type: ADME, cell-based, Canis lupus familiaris
Method in brief: (§2)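 MDCK cells transfected with human MDR1, used as a P-gp substrate assay. Permeability measured in both directions, apical-to-basolateral and basolateral-to-apical. The efflux ratio is taken as B→A over A→B.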

[9] = tested on: P-gp (MDR1); experiment: Apparent permeability from basolateral to apical side of dog MDCK cells expressing human MDR1 by P-gp substrate assay; assay type: ADME, cell-based, Canis lupus familiaris; method in brief: as §2
[10] = target: T4, Metabotropic glutamate receptor 3 (Homo sapiens, UniProt Q14832); experiment: Negative allosteric modulation of mGlu3 receptor
[11] = target: T5, Metabotropic glutamate receptor 1 (Homo sapiens, UniProt Q13255); experiment: Positive allosteric modulation of mGlu1 receptor assessed as potentiation of glutamate-induced calcium mobilization; assay type: functional
[12] = target: T5, Metabotropic glutamate receptor 1; experiment: Negative allosteric modulation of mGlu1 receptor
[13] = Drug uptake in Sprague-Dawley rat brain at 10 mg/kg, po after 1 hr; assay type: ADME, organism-based; set-up: dose 10 mg/kg, route oral; details: read-out: Drug uptake
Method in brief: (§3)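 Sprague-Dawley rats given 10 mg/kg orally as a suspension in 20% aqueous hydroxypropyl-β-cyclodextrin. Plasma and brain levels taken at 1 h post-dose. Brain/plasma ratio derived from these levels.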

[14] = Plasma protein binding in human; assay type: ADME, cell-free; details: read-out: PPB (converted)
[15] = Intrinsic clearance in rat microsomes; assay type: ADME, Microsome
Method in brief: (§4)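 Intrinsic clearance measured in rat and human liver microsomes. Hepatic blood flow references given as 20 mL/min for rat and 1.5 L/min for human.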

[16] = Kinetic solubility of the compound at pH 1.5 at room temperature; assay type: physicochemical; details: buffer, read-out: Kinetic_solubility; method in brief: as §1
[17] = target: T6, Metabotropic glutamate receptor 5 (Homo sapiens, UniProt P41594); experiment: Positive allosteric modulation of mGlu5 receptor assessed as potentiation of glutamate-induced calcium mobilization; assay type: functional
[18] = target: T3, Metabotropic glutamate receptor 2; experiment: Negative allosteric modulation of mGlu2 receptor
[19] = Fraction unbound in rat brain; assay type: ADME, tissue-based
Method in brief: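 Brain free fraction determined by dialysis of rat brain homogenate.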

[20] = target: T4, Metabotropic glutamate receptor 3; experiment: Positive allosteric modulation of mGlu3 receptor assessed as potentiation of glutamate-induced calcium mobilization; assay type: functional
[21] = Lipophilicity, log D of the compound at pH 7.4; assay type: physicochemical; details: buffer
[22] = Plasma concentration in Sprague-Dawley rat at 10 mg/kg, po after 1 hr; assay type: ADME, organism-based; set-up: dose 10 mg/kg, route oral; method in brief: as §3
[23] = target: T2, Metabotropic glutamate receptor 7; experiment: Positive allosteric modulation of mGlu7 receptor assessed as potentiation of glutamate-induced calcium mobilization; assay type: functional
[24] = Fraction unbound in rat plasma; assay type: ADME, cell-free
[25] = target: T6, Metabotropic glutamate receptor 5; experiment: Negative allosteric modulation of mGlu5 receptor
[26] = Intrinsic clearance in human microsomes; assay type: ADME, Microsome; method in brief: as §4
[27] = Ratio of drug level in brain to plasma of Sprague-Dawley rat at 10 mg/kg, po after 1 hr; assay type: ADME, organism-based; set-up: dose 10 mg/kg, route oral; details: read-out: BPR; method in brief: as §3
[28] = Fraction unbound in human plasma; assay type: ADME, cell-free
[29] = Drug uptake in Sprague-Dawley rat cerebrospinal fluid at 10 mg/kg, sc after 1 hr

T4 sequence (Q14832 whole entry): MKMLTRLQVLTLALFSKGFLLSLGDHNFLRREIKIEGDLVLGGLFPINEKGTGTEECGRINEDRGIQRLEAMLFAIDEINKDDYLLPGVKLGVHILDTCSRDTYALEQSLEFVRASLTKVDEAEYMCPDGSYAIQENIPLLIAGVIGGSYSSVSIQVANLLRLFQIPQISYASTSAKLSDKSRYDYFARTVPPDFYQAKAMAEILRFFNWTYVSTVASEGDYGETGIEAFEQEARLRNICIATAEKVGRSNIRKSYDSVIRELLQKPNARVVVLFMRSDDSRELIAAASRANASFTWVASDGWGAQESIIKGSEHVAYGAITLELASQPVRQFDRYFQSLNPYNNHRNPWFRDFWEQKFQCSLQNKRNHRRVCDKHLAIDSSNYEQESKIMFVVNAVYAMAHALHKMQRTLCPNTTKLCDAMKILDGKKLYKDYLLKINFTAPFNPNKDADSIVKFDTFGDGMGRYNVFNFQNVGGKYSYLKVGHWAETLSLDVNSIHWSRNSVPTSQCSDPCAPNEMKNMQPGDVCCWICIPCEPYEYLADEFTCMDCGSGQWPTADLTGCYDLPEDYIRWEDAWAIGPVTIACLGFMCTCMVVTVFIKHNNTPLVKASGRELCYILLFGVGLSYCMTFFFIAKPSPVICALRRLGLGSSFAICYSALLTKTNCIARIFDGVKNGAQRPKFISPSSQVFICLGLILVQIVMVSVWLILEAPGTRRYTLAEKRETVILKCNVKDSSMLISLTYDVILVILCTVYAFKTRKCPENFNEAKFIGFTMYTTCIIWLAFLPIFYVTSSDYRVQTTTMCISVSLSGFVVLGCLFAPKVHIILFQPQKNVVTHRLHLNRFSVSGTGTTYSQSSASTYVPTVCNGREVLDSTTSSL
T1 sequence (Q14833 whole entry): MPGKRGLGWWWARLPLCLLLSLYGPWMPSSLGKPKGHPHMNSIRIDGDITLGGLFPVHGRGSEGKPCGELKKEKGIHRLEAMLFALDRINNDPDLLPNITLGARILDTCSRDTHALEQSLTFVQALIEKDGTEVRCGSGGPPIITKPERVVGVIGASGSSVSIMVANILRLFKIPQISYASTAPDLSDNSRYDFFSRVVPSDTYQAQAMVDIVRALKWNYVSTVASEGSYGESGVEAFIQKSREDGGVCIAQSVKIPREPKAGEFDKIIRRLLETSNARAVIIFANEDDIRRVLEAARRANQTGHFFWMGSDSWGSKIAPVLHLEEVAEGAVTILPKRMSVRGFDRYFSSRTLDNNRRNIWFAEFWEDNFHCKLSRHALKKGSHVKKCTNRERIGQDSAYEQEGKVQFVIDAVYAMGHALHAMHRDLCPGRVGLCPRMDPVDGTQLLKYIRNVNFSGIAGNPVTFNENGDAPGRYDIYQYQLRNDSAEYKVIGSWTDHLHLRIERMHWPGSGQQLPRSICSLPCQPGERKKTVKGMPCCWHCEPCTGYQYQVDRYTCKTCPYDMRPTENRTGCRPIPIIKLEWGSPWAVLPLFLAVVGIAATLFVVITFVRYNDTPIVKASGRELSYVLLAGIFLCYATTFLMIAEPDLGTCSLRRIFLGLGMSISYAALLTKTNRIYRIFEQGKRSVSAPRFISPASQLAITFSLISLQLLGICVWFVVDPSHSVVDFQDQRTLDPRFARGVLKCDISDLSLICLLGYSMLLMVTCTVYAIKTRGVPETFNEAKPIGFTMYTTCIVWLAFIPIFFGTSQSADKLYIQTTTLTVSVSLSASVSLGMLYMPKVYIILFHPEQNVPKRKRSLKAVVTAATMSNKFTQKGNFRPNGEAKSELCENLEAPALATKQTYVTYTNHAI
T5 sequence (Q13255 whole entry): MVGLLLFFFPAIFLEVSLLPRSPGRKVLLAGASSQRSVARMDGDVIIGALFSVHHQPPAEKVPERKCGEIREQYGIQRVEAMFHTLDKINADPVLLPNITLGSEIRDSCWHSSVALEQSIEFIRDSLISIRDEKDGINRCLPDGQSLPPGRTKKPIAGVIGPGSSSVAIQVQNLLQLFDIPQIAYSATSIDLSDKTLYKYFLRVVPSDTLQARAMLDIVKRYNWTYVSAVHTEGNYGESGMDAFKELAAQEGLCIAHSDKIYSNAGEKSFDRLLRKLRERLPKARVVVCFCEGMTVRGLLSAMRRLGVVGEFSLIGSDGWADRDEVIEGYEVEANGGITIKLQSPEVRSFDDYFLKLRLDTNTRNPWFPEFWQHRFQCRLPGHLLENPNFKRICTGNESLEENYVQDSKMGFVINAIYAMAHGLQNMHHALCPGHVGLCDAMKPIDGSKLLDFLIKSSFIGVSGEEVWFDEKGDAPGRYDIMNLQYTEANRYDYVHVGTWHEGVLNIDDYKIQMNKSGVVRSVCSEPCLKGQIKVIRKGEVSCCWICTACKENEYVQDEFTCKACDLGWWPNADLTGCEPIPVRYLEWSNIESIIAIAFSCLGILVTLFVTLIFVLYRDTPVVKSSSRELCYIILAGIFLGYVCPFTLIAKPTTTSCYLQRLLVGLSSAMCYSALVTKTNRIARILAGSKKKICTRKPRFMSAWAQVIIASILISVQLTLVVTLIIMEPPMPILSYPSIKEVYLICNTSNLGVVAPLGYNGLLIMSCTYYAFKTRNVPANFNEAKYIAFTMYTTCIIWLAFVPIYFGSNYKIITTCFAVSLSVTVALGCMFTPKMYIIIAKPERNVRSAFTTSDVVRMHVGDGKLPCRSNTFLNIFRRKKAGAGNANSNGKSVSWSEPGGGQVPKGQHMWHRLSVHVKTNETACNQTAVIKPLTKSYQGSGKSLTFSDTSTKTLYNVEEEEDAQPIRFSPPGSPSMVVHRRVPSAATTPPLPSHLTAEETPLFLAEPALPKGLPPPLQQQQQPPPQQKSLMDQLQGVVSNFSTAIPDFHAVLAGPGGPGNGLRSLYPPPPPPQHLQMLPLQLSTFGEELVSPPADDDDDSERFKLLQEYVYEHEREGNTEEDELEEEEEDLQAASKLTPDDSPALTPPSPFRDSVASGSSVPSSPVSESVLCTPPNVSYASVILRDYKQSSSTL
T2 sequence (Q14831 whole entry): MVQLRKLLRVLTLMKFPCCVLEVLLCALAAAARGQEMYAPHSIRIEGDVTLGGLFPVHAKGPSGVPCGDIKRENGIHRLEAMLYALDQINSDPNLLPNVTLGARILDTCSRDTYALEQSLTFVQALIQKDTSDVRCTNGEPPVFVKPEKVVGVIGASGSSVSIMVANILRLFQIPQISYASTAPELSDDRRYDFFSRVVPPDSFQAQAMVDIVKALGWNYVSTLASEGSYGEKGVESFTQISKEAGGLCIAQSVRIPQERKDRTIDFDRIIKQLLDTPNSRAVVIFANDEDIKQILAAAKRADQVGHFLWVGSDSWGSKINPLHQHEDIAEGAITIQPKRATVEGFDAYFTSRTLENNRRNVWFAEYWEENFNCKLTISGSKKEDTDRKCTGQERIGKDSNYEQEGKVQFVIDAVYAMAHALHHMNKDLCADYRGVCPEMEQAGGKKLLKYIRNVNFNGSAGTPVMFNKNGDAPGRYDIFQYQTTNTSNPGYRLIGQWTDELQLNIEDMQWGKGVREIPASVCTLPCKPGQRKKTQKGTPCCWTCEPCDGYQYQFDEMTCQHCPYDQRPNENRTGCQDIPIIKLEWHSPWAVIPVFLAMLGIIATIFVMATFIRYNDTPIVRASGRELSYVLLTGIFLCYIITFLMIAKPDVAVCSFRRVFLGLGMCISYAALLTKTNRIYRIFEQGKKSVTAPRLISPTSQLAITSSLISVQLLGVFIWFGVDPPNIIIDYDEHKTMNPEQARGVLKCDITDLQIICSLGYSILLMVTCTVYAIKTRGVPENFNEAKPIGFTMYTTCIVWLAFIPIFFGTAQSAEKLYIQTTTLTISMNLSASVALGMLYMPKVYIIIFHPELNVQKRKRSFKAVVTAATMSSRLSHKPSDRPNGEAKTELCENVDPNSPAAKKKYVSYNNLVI
T6 sequence (P41594 whole entry): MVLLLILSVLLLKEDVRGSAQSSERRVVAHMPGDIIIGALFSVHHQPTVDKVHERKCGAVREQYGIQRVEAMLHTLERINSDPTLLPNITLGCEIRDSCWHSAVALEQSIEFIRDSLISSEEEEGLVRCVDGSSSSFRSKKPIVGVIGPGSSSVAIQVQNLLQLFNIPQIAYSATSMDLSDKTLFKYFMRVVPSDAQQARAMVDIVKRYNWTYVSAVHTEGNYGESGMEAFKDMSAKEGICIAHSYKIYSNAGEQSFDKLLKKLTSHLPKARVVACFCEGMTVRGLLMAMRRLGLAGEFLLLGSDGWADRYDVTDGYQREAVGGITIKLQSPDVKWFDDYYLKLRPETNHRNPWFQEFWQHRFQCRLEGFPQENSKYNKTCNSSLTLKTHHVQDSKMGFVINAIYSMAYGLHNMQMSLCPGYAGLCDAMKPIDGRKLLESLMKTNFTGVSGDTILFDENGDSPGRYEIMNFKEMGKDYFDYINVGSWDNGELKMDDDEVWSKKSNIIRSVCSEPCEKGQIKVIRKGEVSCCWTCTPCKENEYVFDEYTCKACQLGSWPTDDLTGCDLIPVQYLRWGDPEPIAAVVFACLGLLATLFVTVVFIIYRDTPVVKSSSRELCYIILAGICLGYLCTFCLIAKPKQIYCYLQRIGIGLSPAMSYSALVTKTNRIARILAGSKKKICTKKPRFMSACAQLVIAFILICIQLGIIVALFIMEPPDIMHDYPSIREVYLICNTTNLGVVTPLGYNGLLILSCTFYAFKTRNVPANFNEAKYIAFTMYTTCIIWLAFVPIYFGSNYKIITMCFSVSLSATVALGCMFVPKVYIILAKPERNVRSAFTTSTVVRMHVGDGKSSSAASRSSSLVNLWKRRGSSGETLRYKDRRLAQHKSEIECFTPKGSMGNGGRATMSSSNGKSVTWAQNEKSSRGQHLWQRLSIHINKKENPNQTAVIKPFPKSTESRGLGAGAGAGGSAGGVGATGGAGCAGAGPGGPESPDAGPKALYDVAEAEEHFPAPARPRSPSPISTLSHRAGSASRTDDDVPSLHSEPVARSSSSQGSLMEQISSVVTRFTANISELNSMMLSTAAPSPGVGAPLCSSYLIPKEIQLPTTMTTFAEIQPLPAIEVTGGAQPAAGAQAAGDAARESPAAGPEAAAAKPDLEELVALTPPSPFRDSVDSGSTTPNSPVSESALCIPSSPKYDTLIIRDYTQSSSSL

Cc1ccnc(Nc2nc3c(s2)CCc2n[nH]cc2-3)c1
Emax [1]: 11%
Papp [2]: 12.4 ×10⁻⁶ cm/s
solubility kinetic [3]: 9 µM (≈ 2.55 µg/mL)
EC50 [4]: > 10 µM

c1cnc(Nc2nc3c(s2)CCCc2[nH]ncc2-3)nc1
fraction unbound [5]: 0.006
IC50 [6]: > 10 µM
EC50 [7]: > 10 µM
Papp A→B [8]: 33 ×10⁻⁶ cm/s
Papp B→A [9]: 21 ×10⁻⁶ cm/s
IC50 [10]: > 10 µM
EC50 [11]: > 10 µM
IC50 [12]: > 10 µM
concentration at 1 h [13]: 3.1 ng/g
fraction unbound [14]: 0.031
CL [15]: 92 mL/min
solubility kinetic [16]: 100 µM (≈ 28.4 µg/mL)
Papp [2]: 1.5 ×10⁻⁶ cm/s
EC50 [17]: > 10 µM
IC50 [18]: > 10 µM
fraction unbound [19]: 0.016
EC50 [20]: > 10 µM
logD [21]: 3.8
solubility kinetic [3]: 3 µM (≈ 0.853 µg/mL)
concentration at 1 h [22]: 0.7 ng/mL
EC50 [4]: 0.007 µM
EC50 [23]: > 10 µM
fraction unbound [24]: 0.006
IC50 [25]: > 10 µM
CL [26]: 9 L/min

c1ccc(Nc2nc3c(s2)CCCc2[nH]ncc2-3)nc1
fraction unbound [5]: 0.011
IC50 [6]: > 10 µM
EC50 [7]: > 10 µM
Papp A→B [8]: 24 ×10⁻⁶ cm/s
Kp at 1 h [27]: 0.8
Papp B→A [9]: 13 ×10⁻⁶ cm/s
IC50 [10]: > 10 µM
EC50 [11]: > 10 µM
IC50 [12]: > 10 µM
concentration at 1 h [13]: 200 ng/g
fraction unbound [14]: 0.006
CL [15]: 36 mL/min
solubility kinetic [16]: 240 µM (≈ 68 µg/mL)
Papp [2]: 9.4 ×10⁻⁶ cm/s
EC50 [17]: > 10 µM
IC50 [18]: > 10 µM
fraction unbound [19]: 0.0043
EC50 [20]: > 10 µM
logD [21]: 5
solubility kinetic [3]: 1.2 µM (≈ 0.34 µg/mL)
concentration at 1 h [22]: 259 ng/mL
EC50 [4]: 0.009 µM
EC50 [23]: > 10 µM
fraction unbound [24]: 0.011
IC50 [25]: > 10 µM
CL [26]: 10 L/min

c1ccc(Nc2nc(-c3cn[nH]c3)cs2)nc1
Kp at 1 h [27]: 1
concentration at 1 h [13]: 744 ng/g
CL [15]: 61 mL/min
Emax [1]: 72%
solubility kinetic [16]: 220 µM (≈ 53.5 µg/mL)
Papp [2]: 32.9 ×10⁻⁶ cm/s
fraction unbound [19]: 0.014
logD [21]: 3.1
solubility kinetic [3]: 120 µM (≈ 29.2 µg/mL)
concentration at 1 h [22]: 766 ng/mL
EC50 [4]: 0.41 µM
fraction unbound [24]: 0.092
CL [26]: 11 L/min
fraction unbound [28]: 0.035
concentration at 1 h [29]: 52 ng/mL

Cc1ccc(Nc2nc3c(s2)CCc2n[nH]cc2-3)nc1
Emax [1]: 12%
Papp [2]: 1.9 ×10⁻⁶ cm/s
solubility kinetic [3]: < 0.1 µM
EC50 [4]: > 10 µM

c1ccc(Nc2nc3c(s2)CCc2[nH]ncc2-3)nc1
fraction unbound [5]: 0.023
IC50 [6]: > 10 µM
EC50 [7]: > 10 µM
Papp A→B [8]: 22 ×10⁻⁶ cm/s
Kp at 1 h [27]: 0.5
Papp B→A [9]: 7.7 ×10⁻⁶ cm/s
IC50 [10]: > 10 µM
EC50 [11]: > 10 µM
IC50 [12]: > 10 µM
concentration at 1 h [13]: 517 ng/g
fraction unbound [14]: 0.008
CL [15]: 37 mL/min
solubility kinetic [16]: 220 µM (≈ 59.3 µg/mL)
Papp [2]: 3 ×10⁻⁶ cm/s
EC50 [17]: > 10 µM
IC50 [18]: > 10 µM
fraction unbound [19]: 0.0043
EC50 [20]: > 10 µM
logD [21]: 4
solubility kinetic [3]: 0.1 µM (≈ 0.0269 µg/mL)
concentration at 1 h [22]: 987 ng/mL
EC50 [4]: 0.22 µM
EC50 [23]: > 10 µM
fraction unbound [24]: 0.023
IC50 [25]: > 10 µM
CL [26]: 5.6 L/min

Cc1cccc(Nc2nc3c(s2)CCc2[nH]ncc2-3)n1
CL [15]: 400 mL/min
Papp [2]: 2 ×10⁻⁶ cm/s
solubility kinetic [3]: 2.9 µM (≈ 0.822 µg/mL)
EC50 [4]: 0.91 µM
CL [26]: 48 L/min

c1cnc(Nc2nc3c(s2)CCc2[nH]ncc2-3)nc1
fraction unbound [5]: 0.105
fraction unbound [14]: 0.036
CL [15]: 42 mL/min
Papp [2]: 3.4 ×10⁻⁶ cm/s
solubility kinetic [3]: 20 µM (≈ 5.41 µg/mL)
EC50 [4]: 0.065 µM
CL [26]: 4.4 L/min

Cc1ccc(Nc2nc3c(s2)CCCc2n[nH]cc2-3)nn1
Emax [1]: 6.3%
Papp [2]: 31 ×10⁻⁶ cm/s
solubility kinetic [3]: 21 µM (≈ 6.27 µg/mL)
EC50 [4]: > 10 µM

c1cc(Nc2nc3c(s2)CCCc2n[nH]cc2-3)ncn1
Emax [1]: 150%
Papp [2]: 41 ×10⁻⁶ cm/s
solubility kinetic [3]: 1.8 µM (≈ 0.512 µg/mL)
EC50 [4]: 1.3 µM

OCc1cccc(Nc2nc3c(s2)CCCc2n[nH]cc2-3)n1
Emax [1]: 76%
Papp [2]: 38.8 ×10⁻⁶ cm/s
solubility kinetic [3]: 30 µM (≈ 9.4 µg/mL)
EC50 [4]: 2.7 µM

COCCOc1cccc(Nc2nc3c(s2)CCCc2n[nH]cc2-3)n1
Emax [1]: 90%
Papp [2]: 0.1 ×10⁻⁶ cm/s
solubility kinetic [3]: 0.1 µM (≈ 0.0357 µg/mL)
EC50 [4]: 0.39 µM

CCOc1cccc(Nc2nc3c(s2)CCCc2n[nH]cc2-3)n1
Emax [1]: 78%
Papp [2]: < 0.1 ×10⁻⁶ cm/s
solubility kinetic [3]: < 0.1 µM
EC50 [4]: 0.29 µM

COC(=O)c1cccc(Nc2nc3c(s2)CCCc2n[nH]cc2-3)n1
Emax [1]: 5%
Papp [2]: 0.1 ×10⁻⁶ cm/s
solubility kinetic [3]: 1.9 µM (≈ 0.649 µg/mL)
EC50 [4]: > 10 µM

c1[nH]nc2c1-c1nc(NC3CCCCC3)sc1CCC2
Emax [1]: 150%
Papp [2]: 2.8 ×10⁻⁶ cm/s
solubility kinetic [3]: < 0.1 µM
EC50 [4]: 1.3 µM

CCNc1cccc(Nc2nc3c(s2)CCCc2n[nH]cc2-3)n1
Emax [1]: 63%
Papp [2]: 3.1 ×10⁻⁶ cm/s
solubility kinetic [3]: 0.9 µM (≈ 0.294 µg/mL)
EC50 [4]: 0.6 µM

c1ccc(Nc2nc3c(s2)CCc2[nH]ncc2-3)cc1
Papp [2]: < 0.1 ×10⁻⁶ cm/s
solubility kinetic [3]: < 0.1 µM
EC50 [4]: 2.2 µM
